# Measured values from ChEMBL document CHEMBL2331370, “Structure and absolute configuration of fumiquinazoline L, an alkaloid from a gorgonian-derived Scopulariopsis sp. fungus” (J Nat Prod, 2013).
# Activity calls are given as the source filed them. The calls are words filed in the database; no cut-off is given here.
# How the values were obtained:
# Vibrio anguillarum = assay: Antibacterial activity against Vibrio anguillarum ATCC 19019 at 50 uM after 24 hrs by serial dilution technique; type: functional, organism-based
# Summary of the method: (§1)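 Broth serial dilution MIC in 96-well plates. Compound given as DMSO stock. Strains grown overnight at 37 °C in LB broth, then diluted to 106 cfu/mL. Positive control ciprofloxacin; DMSO as negative control; LB broth as blank. Incubation 37 °C, 24 h, then plates read at 630 nm.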
# Escherichia coli = assay: Antibacterial activity against Escherichia coli ATCC 25922 at 50 uM after 24 hrs by serial dilution technique; type: functional, organism-based; summary of the method: as §1
# Staphylococcus aureus = assay: Antibacterial activity against Staphylococcus aureus ATCC 27154 at 50 uM after 24 hrs by serial dilution technique; type: functional, organism-based; summary of the method: as §1
# Micrococcus = assay: Antibacterial activity against Micrococcus tetragenus ATCC 13623 at 50 uM after 24 hrs by serial dilution technique; type: functional, organism-based; summary of the method: as §1
# Bacillus cereus = assay: Antibacterial activity against Bacillus cereus ACCC 11077 at 50 uM after 24 hrs by serial dilution technique; type: functional, organism-based; summary of the method: as §1
# Micrococcus luteus = assay: Antibacterial activity against Micrococcus luteus ATCC 49732 at 50 uM after 24 hrs by serial dilution technique; type: functional, organism-based; summary of the method: as §1
# Vibrio parahaemolyticus = assay: Antibacterial activity against Vibrio parahaemolyticus ATCC 17802 after 24 hrs by serial dilution technique; type: functional; conditions: ATCC 17802, 24 h; summary of the method: as §1
# Staphylococcus = assay: Antibacterial activity against Staphylococcus albus ATCC 8799 after 24 hrs by serial dilution technique; type: functional; conditions: ATCC 8799, 24 h; summary of the method: as §1
# Bacillus subtilis = assay: Antibacterial activity against Bacillus subtilis ATCC 6633 after 24 hrs by serial dilution technique; type: functional; conditions: ATCC 6633, 24 h; summary of the method: as §1
# K562 = assay: Cytotoxicity against human K562 cells at 100 uM after 6 days by MTT assay; type: functional, cell-based
# Bel-7402 = assay: Cytotoxicity against human Bel7402 cells at 100 uM after 6 days by MTT assay; type: functional, cell-based
# SGC-7901 = assay: Cytotoxicity against human SGC7901 cells at 100 uM after 6 days by MTT assay; type: functional, cell-based
# A549 = assay: Cytotoxicity against human A549 cells after 6 days by MTT assay; type: functional, cell-based; conditions: A549, 144 h
# SPC-A1 = assay: Cytotoxicity against human SPC-A1 cells at 100 uM after 6 days by MTT assay; type: functional, cell-based
smiles,measurement,setting,value
CC(C)[C@@H]1N[C@@H]2N(C1=O)c1ccccc1[C@]21C[C@@H]2C(=O)N[C@](C)(O1)c1nc3ccccc3c(=O)n12 [FUMIQUINAZOLINE L],Activity,Vibrio anguillarum,inactive
same,Activity,Escherichia coli,inactive
same,Activity,Staphylococcus aureus,inactive
same,Activity,Micrococcus,inactive
same,Activity,Bacillus cereus,inactive
same,Activity,Micrococcus luteus,inactive
same,MIC,Vibrio parahaemolyticus,> 50 µM
same,MIC,Staphylococcus,> 50 µM
same,MIC,Bacillus subtilis,> 50 µM
same,Activity,K562,inactive
same,Activity,Bel-7402,inactive
same,Activity,SGC-7901,inactive
same,IC50,A549,> 10 µM
same,Activity,SPC-A1,inactive
